Assay results as given in PMC10401071 (Cancer Discovery, 2023).

Experiments:
[1] = test system: SJSA-1; conditions: SJSA-1 proliferation assay, in vitro; cited from earlier work
[2] = test system: advanced or metastatic solid tumors; assay: Antitumor activity, investigator-assessed per RECIST v1.1, PFS by Kaplan–Meier; assay type: in vivo, human; conditions: for duration of stable disease: WDLPS; for duration of response: partial response
[3] = Phase Ia dose escalation: dose-limiting toxicities; assay type: in vivo, human; conditions: for maximum tolerated dose (MTD): based on DLTs during cycle 1 and BLRM
Outline: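 Escalating oral doses, day 1 q21d (10–80 mg) or days 1 and 8 q28d (5–60 mg). DLTs were counted over cycle 1 (21 or 28 days). The MTD was the highest dose with <25% risk of true DLT rate ≥33%, estimated by BLRM with overdose control. The RDE came from a supplementary BLRM on haematologic AEs of interest over the whole treatment period.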

For `Cc1c(C(=O)O)ccc2c3n(nc12)[C@@H]1[C@H](C3)N(CC2CC2)[C@@]2(C(=O)Nc3cc(Cl)ccc32)[C@H]1c1cccc(Cl)c1F` [brigimadlin], the IC50 [1] is given as 12 nM, the disease control rate ([2]; 12 patients with DDLPS) is given as 75% and the Complete response ([2]; All patients (N = 54)) is given as 0 n (%). The Confirmed objective response ([2]; All patients (N = 54)) was 6 (11.1) n (%), the Disease control ([2]; All patients (N = 54)) was 40 (74.1) n (%) and the “Not evaluable (best overall response)” value ([2]; All patients (N = 54)) was 3 (5.6) n (%). For the same compound, the Partial response ([2]; All patients (N = 54)) was 6 (11.1) n (%), the Progressive disease ([2]; All patients (N = 54)) was 11 (20.4) n (%) and the Stable disease ([2]; All patients (N = 54)) was 34 (63.0) n (%). For the same compound, the overall response rate ([2]; D1D8q4w) was 8.0%, the Complete response ([2]; D1D8q4w (n = 25)) was 0 n (%) and the Confirmed objective response ([2]; D1D8q4w (n = 25)) was 2 (8.0) n (%). For the same compound, the Disease control ([2]; D1D8q4w (n = 25)) was 18 (72.0) n (%), the “Not evaluable (best overall response)” value ([2]; D1D8q4w (n = 25)) was 2 (8.0) n (%) and the Partial response ([2]; D1D8q4w (n = 25)) was 2 (8.0) n (%). For the same compound, the Progressive disease ([2]; D1D8q4w (n = 25)) was 5 (20.0) n (%), the Stable disease ([2]; D1D8q4w (n = 25)) was 16 (64.0) n (%) and the disease control rate ([2]; D1D8q4w arm) was 72.0%. For the same compound, the “median progression-free survival (PFS)” value ([2]; D1D8q4w arm, 95% CI: 3.7–18.5) was 8.0 months, the overall response rate ([2]; D1q3w) was 13.8% and the Complete response ([2]; D1q3w (n = 29)) was 0 n (%). The Confirmed objective response ([2]; D1q3w (n = 29)) was 4 (13.8) n (%), the Disease control ([2]; D1q3w (n = 29)) was 22 (75.9) n (%) and the “Not evaluable (best overall response)” value ([2]; D1q3w (n = 29)) was 1 (3.4) n (%). For the same compound, the Partial response ([2]; D1q3w (n = 29)) was 4 (13.8) n (%), the Progressive disease ([2]; D1q3w (n = 29)) was 6 (20.7) n (%) and the Stable disease ([2]; D1q3w (n = 29)) was 18 (62.1) n (%). The disease control rate ([2]; D1q3w arm) was 75.9%, the “median progression-free survival (PFS)” value ([2]; D1q3w arm, 95% CI: 3.0–20.7) was 10.6 months and the “duration of stable disease” value ([2]; one patient) was greater than 14 months. The “duration of stable disease” value ([2]; the other two patients) was roughly 8 months, the disease control rate ([2]; all 54 patients) was 74.1% and the overall response rate ([2]; all 54 patients, data cutoff October 24, 2022) was 11.1%. For the same compound, the PFS ([2]; all seven patients with WDLPS) was greater than 7.5 months, the “duration of partial response” value ([2]; four WDLPS patients, ranging up to about 25 months) was no less than 12 months and the “patients achieving PFS ≥14 months” value ([2]; of seven patients with WDLPS) was “five”. For the same compound, the “patients achieving a partial response” value ([2]; of seven patients with WDLPS) was “four”, the “patients achieving stable disease” value ([2]; of seven patients with WDLPS) was “three” and the “patients achieving stable disease” value ([2]; of the 12 patients with DDLPS) was “nine”. For the same compound, the duration of response ([2]; one patient with MDM2-amplified intrahepatic cholangiocarcinoma) was roughly 12 months, the duration of response ([2]; one patient with MDM2-amplified pancreatic cancer) was greater than 5.5 months and the “median progression-free survival (PFS)” value ([2]; overall, preliminary analysis, 95% CI: 3.8–13.5) was 8.1 months. The disease control rate ([2]; seven patients with WDLPS) was 100%, the “tumor reduction (partial response)” value ([2]; single patient (Fig. 3A), MDM2-amplified WDLPS, 20 mg q3w, starting at cycle 2) was 31% and the tumor reduction ([2]; single patient (Fig. 3A), MDM2-amplified WDLPS, cycle 19, dose reduced to 10 mg) was 47%. The “tumor reduction (partial response)” value ([2]; single patient (Fig. 3B), MDM2-amplified WDLPS, 80 mg D1q3w, cycle 3) was 32%, the best tumor reduction ([2]; single patient (Fig. 3B), MDM2-amplified WDLPS, at data cutoff) was 42% and the time on treatment ([2]; single patient (Fig. 3B), MDM2-amplified WDLPS, ongoing at data cutoff) was “more than 25 months”. The “time on treatment before progressive disease” value ([2]; single patient (Fig. 3D), MDM2-amplified cholangiocarcinoma) was 13.3 months, the “treatment discontinuation due to a DLT in cycle 1” value ([3]; D1D8q4w arm) was “no patient discontinued treatment due to a DLT in cycle 1” and the “patients with DLTs during the MTD evaluation period (cycle 1)” value ([3]; D1D8q4w arm, 5 to 60 mg) was “Three”. For the same compound, the “maximum tolerated dose (MTD)” value ([3]; D1D8q4w) was 45 mg, the “treatment discontinuation due to a DLT in cycle 1” value ([3]; D1q3w arm) was “No patient discontinued treatment due to a DLT in cycle 1” and the “patients with DLTs during the MTD evaluation period (cycle 1)” value ([3]; D1q3w arm, 10 to 80 mg) was “Five”. The “maximum tolerated dose (MTD)” value ([3]; D1q3w) was 60 mg, the “patients with DLTs after the MTD evaluation period” value ([3]; both arms) was “Seven” and the “recommended dose for expansion (RDE) for phase Ib” value ([3]; q3w, supplementary BLRM analysis of AEs of interest over entire treatment period) was 45 mg.
